Assays:
[1] = tested on: Human immunodeficiency virus 1; assay: Antiviral activity against R5-tropic HIV1 subtype B BaL infected in human TZM-bl cells assessed as viral inhibition pre-incubated for 30 mins prior to infection measured after 48 hrs by luciferase assay; assay type: functional, organism-based
Summary of the method: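 TZM-bl cells (10^4/well at 10^5 cells/mL, medium with 30 µg/mL DEAE dextran) pre-incubated with serial compound dilutions 30 min at 37 °C, 5% CO2. Then infected with 200 TCID50 HIV-1 BaL and incubated 48 h. Luciferase read-out expressed as % inhibition vs untreated controls. EC50 from non-linear regression. Triplicate wells, ≥3 independent experiments.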

[2] = Selectivity index, ratio of CC50 for human TZM-bl cells to EC50 for R5-tropic HIV1 subtype B BaL infected in human TZM-bl cells; assay type: toxicity, cell-based; settings: for selectivity ratio: TZM-bl cells, read-out: Selectivity Index
[3] = tested on: Human immunodeficiency virus 1; assay: Antiviral activity against nevirapine resistant R5-tropic HIV1 subtype C VI829 expressing reverse transcriptase Y181C mutant infected in human TZM-bl cells assessed as viral inhibition pre-incubated for 30 mins prior to infection measured after 48 hrs by luciferase assay; assay type: functional, organism-based; settings: Human immunodeficiency virus 1, VI829, TZM-bl
Summary of the method: (§1)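 TZM-bl cells (10^4 per well, at 10^5 cells/mL in medium with 30μg/mL DEAE dextran) pre-incubated with serial compound dilutions, then infected with 200 TCID50 of resistant HIV-1; luciferase read after 48 h. Inhibition expressed as % of untreated controls; EC50 by non-linear regression. Triplicate wells, at least three independent experiments.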

[4] = tested on: Human immunodeficiency virus 1; assay: Antiviral activity against efavirenz resistant R5-tropic HIV1 subtype C VI829 expressing reverse transcriptase L100I-K103N mutant infected in human TZM-bl cells assessed as viral inhibition pre-incubated for 30 mins prior to infection measured after 48 hrs by luciferase assay; assay type: functional, organism-based; settings: Human immunodeficiency virus 1, VI829, TZM-bl; summary of the method: as §1
[5] = tested on: Human immunodeficiency virus 1; assay: Antiviral activity against HIV1 NL4.3 expressing reverse transcriptase K103N mutant infected in human TZM-bl cells assessed as viral inhibition pre-incubated for 30 mins prior to infection measured after 48 hrs by luciferase assay; assay type: functional, organism-based; settings: Human immunodeficiency virus 1, NL4.3, TZM-bl; summary of the method: as §1
[6] = tested on: Human immunodeficiency virus 1; assay: Antiviral activity against HIV1 NL4.3 expressing reverse transcriptase K103N-Y181C mutant infected in human TZM-bl cells assessed as viral inhibition pre-incubated for 30 mins prior to infection measured after 48 hrs by luciferase assay; assay type: functional, organism-based; settings: Human immunodeficiency virus 1, NL4.3, TZM-bl; summary of the method: as §1
[7] = Human immunodeficiency virus 1, BaL, TZM-bl

SMILES	EC50 [1, 7] [nM]	selectivity ratio [2]	EC50 [3] [nM]	EC50 [4] [nM]	EC50 [5] [nM]	EC50 [6] [nM]	EC50 ([1]; tzm-bl) [nM]	Selectivity Index ([2]; tzm-bl)
Cc1cc(/C=C/C#N)cc(C)c1Nc1ccc(F)c(Nc2ccc(Cl)cc2)n1 (mixture of isomers)	6.3	6600						
Cc1cc(C#N)cc(C)c1Nc1cccc(Nc2ccc(C#N)cc2)n1	25	930	1500	6600				
Cc1cc(C#N)cc(C)c1Nc1ccc(F)c(Nc2ccc(Cl)cc2)n1	15	2000						
Cc1cc(/C=C/C#N)ccc1Nc1ccc(F)c(Nc2ccc(F)cc2)n1	400	210						
Cc1cc(/C=C/C#N)ccc1Nc1ccc(F)c(Nc2ccc(C#N)cc2)n1 (mixture of isomers)	11	24000						
COC(=O)/C=C/c1cc(C)c(Nc2ccc(F)c(Nc3ccc(F)cc3)n2)c(C)c1	84	610						
N#C/C=C/c1cc(F)c(Nc2ccc(F)c(Nc3ccc(C#N)cc3)n2)c(F)c1 (mixture of isomers)	3.3	4600						
Cc1cc(C#N)cc(C)c1Nc1ccc(F)c(Nc2ccc(C#N)cc2)n1	4.7	7100	91	> 10000				
Cc1cc(/C=C/C#N)cc(C)c1Nc1ccnc(Nc2ccc(C#N)cc2)n1 [RILPIVIRINE]	0.72	10700	2.5	3.6	0.7	3.1		
Cc1cc(/C=C/C#N)cc(C)c1Nc1ccc(F)c(Nc2ccc(C#N)cc2)c1 (mixture of isomers)	4.5	7400						
Cc1cc(C)c(Nc2cccc(Nc3ccc(C#N)cc3)n2)c(C)c1	30	1400						
COC(=O)/C=C/c1cc(C)c(Nc2ccc(F)c(Nc3ccc(Cl)cc3)n2)c(C)c1	53	950						
Cc1cc(/C=C/C#N)cc(C)c1Nc1cccc(Nc2ccc(C#N)cc2)n1 (mixture of isomers)	3.5	11000	91	> 1000				
Cc1cc(/C=C/C#N)cc(C)c1Nc1ccc(F)c(Nc2ccc(C#N)cc2)n1	1.5	62500	8.1	540	7.8	554	1.6	37500
Cc1cc(C#N)cc(F)c1Nc1ccc(F)c(Nc2ccc(C#N)cc2)n1	8.8	4600						
Cc1cc(/C=C/C#N)cc(F)c1Nc1ccc(F)c(Nc2ccc(C#N)cc2)n1	1	> 100000	25	272	36	> 1000		

SMILES	EC50 [1, 7] [nM]	selectivity ratio [2]	EC50 [3] [nM]	EC50 [4] [nM]	EC50 [5] [nM]	EC50 [6] [nM]	EC50 ([1]; tzm-bl) [nM]	Selectivity Index ([2]; tzm-bl)
Cc1cc(/C=C/C#N)cc(C)c1Nc1ccc(F)c(Nc2ccc(F)cc2)n1 (mixture of isomers)	6.2	8100						
N#C/C=C/c1ccc(Nc2ccc(F)c(Nc3ccc(C#N)cc3)n2)cc1 (mixture of isomers)	480	14						
Cc1cc(/C=C/C#N)cc(C)c1Nc1ccc(F)c(Nc2ccc(/C=C/C#N)cc2)n1	4.6	19000						
Cc1ccc(Oc2ccc(F)c(Nc3ccc(C#N)cc3)n2)cc1	260	390						
Cc1cc(/C=C/C#N)ccc1Nc1ccc(F)c(Nc2ccc(Cl)cc2)n1	63	380						
COC(=O)c1ccc(Nc2nc(Nc3c(C)cc(/C=C/C#N)cc3C)ccc2F)cc1	23	2100						
Cc1cc(C)c(Oc2ccc(F)c(Nc3ccc(C#N)cc3)n2)c(C)c1	8.6	6400						
COC(=O)/C=C/c1cc(C)c(Nc2ccc(F)c(Nc3ccc(C#N)cc3)n2)c(C)c1	4.4	13000						
Cc1cc(C#N)cc(C)c1Nc1ncc(F)c(Nc2ccc(C#N)cc2)n1	2.8	> 36000						
Cc1cc(C)c(Nc2ccnc(Nc3ccc(C#N)cc3)n2)c(C)c1 [DAPIVIRINE]	1.4	2000	11	> 1000	2.8	92		
Cc1cc(C)c(Nc2ccc(F)c(Nc3ccc(C#N)cc3)n2)c(C)c1	8.3	2000	130	> 10000				
Cc1cc(/C=C/C#N)ccc1Nc1ccc(F)c(Nc2ccc(C#N)cc2)c1 (mixture of isomers)	58	89						
Cc1cc(/C=C/C#N)cc(F)c1Nc1ccc(F)c(Nc2ccc(C#N)cc2)c1 (mixture of isomers)	11	6100						
Cc1cc(/C=C/C#N)cc(F)c1Nc1cccc(Nc2ccc(C#N)cc2)n1 (mixture of isomers)	5.5	5500	255	1100				
Cc1cc(C#N)cc(C)c1Nc1ccc(F)c(Nc2ccc(F)cc2)n1	51	830						
Cc1cc(/C=C/C#N)cc(C)c1Nc1ncc(F)c(Nc2ccc(C#N)cc2)n1 (mixture of isomers)	0.9	> 42000						

— ChEMBL document CHEMBL3785072, “2,6-Di(arylamino)-3-fluoropyridine Derivatives as HIV Non-Nucleoside Reverse Transcriptase Inhibitors” (J Med Chem, 2016)
